# According to ChEMBL document CHEMBL3286239, “Synthesis and biological evaluation of novel naphthalene compounds as potential antidepressant agents” (Eur J Med Chem, 2014):
# Active and inactive are the calls of the source. No cut-off for these calls is given here.
# Tests used:
# PC-12 [1] = experiment: Neurorestorative activity against H2O2-induced oxidant injury in rat PC12 cells assessed as restorative rate at 10 uM measured after 48 hrs pretreated with 200 uM H2O2 for 1 hr by MTT assay; type: functional
# Summary of the method: (§1)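 PC12 cells at 1×10^4/well in DMEM with 10% FBS and 5% horse serum for 24 h. Exposed to 200 μM H₂O₂ for 1 h, washed twice with PBS, then compound (10, 20 or 40 μM) in DMEM for 48 h. MTT 0.5 mg/ml final for 4 h, DMSO solubilization, A570. Restoration rate from absorbance relative to injured control; mean ± S.D. of six independent experiments.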
# PC-12 [2] = experiment: Neurorestorative activity against H2O2-induced oxidant injury in rat PC12 cells assessed as restorative rate at 20 uM measured after 48 hrs pretreated with 200 uM H2O2 for 1 hr by MTT assay; type: functional; summary of the method: as §1
# PC-12 [3] = experiment: Neurorestorative activity against H2O2-induced oxidant injury in rat PC12 cells assessed as restorative rate at 40 uM measured after 48 hrs pretreated with 200 uM H2O2 for 1 hr by MTT assay; type: functional; summary of the method: as §1
# PC-12 [4] = experiment: Neuroprotective activity against rat PC12 cells assessed as protection against corticosterone- induced lesion at 1.25 uM after 1 day by MTT assay; type: functional
# Summary of the method: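 Low-differentiated PC12 cells at 1×10^4/well in DMEM with 5% heat-inactivated horse serum and 10% FBS for 24 h. Then 200 μM corticosterone plus compound at 1.25 μM for 1 day. MTT 0.5 mg/ml final for 4 h, formazan in DMSO, A570. Protection rate = (A_drug − A_corticosterone)/A_corticosterone ×100; mean ± S.D. of six independent experiments.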
# PC-12 [5] = experiment: Neuroprotective activity against corticosterone- induced morphological change in rat PC12 cells assessed as decrease in shrunk axons at 1.25 uM after 24 hrs by inverted microscopic analysis; type: functional, cell-based
# Summary of the method: (§2)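 PC12 cells seeded at 1×10^6 cells/mL and grown 1 d. Exposed to corticosterone 0.2 mM with or without drug at 1.25 μM for 24 h. Photographed by inverted microscope in three random fields per group. Cells with shrunk axons and cycloid shape counted as injured, normal neuron-like cells counted separately, using computer-assisted image analysis.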
# PC-12 [6] = experiment: Neuroprotective activity against corticosterone- induced morphological change in rat PC12 cells assessed as decrease in cycloid shape at 1.25 uM after 24 hrs by inverted microscopic analysis; type: functional, cell-based; summary of the method: as §2
# [7] = Cytotoxicity against human L02 cells as inhibition of cell viability at 80 uM after 24 hrs by MTT assay; type: cell-based; details: for cytotoxicity at 24 h, 80 µM: L02 cells, read-out: INH
# HEK293 = experiment: (§3) Cytotoxicity against human HEK293 cells as inhibition of cell viability at 80 uM after 24 hrs by MTT assay; type: cell-based; details: hek293, 24 h, 80 µM
# Mus musculus [8] = experiment: Antidepressant-like activity in C57 mouse assessed as reduction in immobility time at 32 mg/kg, ip administered from day 2 to 15 measured on 2nd and 15th day 30 mins after drug challenge by forced swim test; type: functional; details: route intraperitoneal
# Summary of the method: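 Male C57 mice (20–24 g), 10 per group. Day 1: 15 min pre-swim in a cylinder (20 cm diameter) with 15 cm water at 22–25 °C. Days 2–15: daily i.p. 32 mg/kg in 30% β-cyclodextrin. On days 2 and 15, a 6 min swim 30 min after dosing. Immobility (speed <20 mm/s) scored over the last 4 min from video. Mean ± S.D.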
# Mus musculus [9] = experiment: Toxicity in C57 mouse assessed as increase in spontaneous locomotor activity at 32 mg/kg, ip for 14 days by open field test; type: organism-based; parameters: dose 32 mg/kg, route intraperitoneal; details: in vivo, 336 h
# Summary of the method: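 Male C57 mice (20–24 g), 10 per group, 12 h light/dark cycle, food and water ad libitum. Dosed i.p. at 32 mg/kg daily for 14 days, then total distance travelled measured in an open field arena.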
# [10] = as §3; type: cell-based; details: HEK293 cells, read-out: INH
SMILES,Activity (PC-12 [1]),Activity (PC-12 [2]),Activity (PC-12 [3]),Activity (PC-12 [4]),inhibition (PC-12 [5]),inhibition (PC-12 [6]),"cytotoxicity at 24 h, 80 µM [7] [%]",Activity (HEK293),inhibition in vivo at 32 mg/kg (Mus musculus [8]) [%],Activity (Mus musculus [9]) [%],"cytotoxicity at 24 h, 80 µM [10] [%]","Activity ([7]; l02, 24 h, 80 µM)"
COc1ccc2cccc(CCNC(=O)C3CN(C(=O)C(F)(F)F)C3)c2c1,inactive,inactive,inactive,43.5%,Active,Active,2.6,Non-toxic,58.4,88.5,–,–
COc1ccc2cccc(CCNC(=O)C3CN(C(=O)c4ccncc4Cl)C3)c2c1,inactive,inactive,2.1%,inactive,–,–,4.8,–,–,–,17.3,–
CC#C[C@]1(O)CC[C@H]2[C@@H]3CCC4=CC(=O)CCC4=C3[C@@H](c3ccc(N(C)C)cc3)C[C@@]21C [MIFEPRISTONE],–,–,–,31.1%,–,–,–,–,–,–,–,–
COc1ccc(C(=O)N2CC(C(=O)NCCc3cccc4ccc(OC)cc34)C2)cc1,inactive,inactive,inactive,inactive,–,–,7.8,–,–,–,8.9,–
COc1ccc(OC)c(C(=O)N2CC(C(=O)NCCc3cccc4ccc(OC)cc34)C2)c1,inactive,inactive,inactive,22.3%,–,–,1.3,–,–,–,33.4,–
COc1ccc2cccc(CCNC(=O)C3CN(C(=O)N(C)C)C3)c2c1,inactive,1.2%,4.3%,inactive,–,–,–,–,–,–,2.5,Non-toxic
COc1ccc2cccc(CCNC(=O)C3CN(S(=O)(=O)c4ccc(C)cc4)C3)c2c1,inactive,inactive,inactive,inactive,–,–,2.7,–,–,–,3.6,–
COc1ccc2cccc(CCNC(=O)C3CN(C(=O)c4ccco4)C3)c2c1,inactive,inactive,inactive,38.8%,–,–,3.2,–,36.2,–,26.4,–
COc1ccc2cccc(CCNC(=O)C3CN(C(=O)c4ccc(Cl)cc4)C3)c2c1,0.3%,inactive,4.7%,39.2%,Active,Active,5.9,–,49.1,–,11.8,–
COc1ccc2cccc(CCNC(=O)C3CN(C(C)=O)C3)c2c1,inactive,0.6%,1%,inactive,–,–,2.3,–,–,–,6.2,–
COc1ccc2cccc(CCNC(=O)C3CN(C(=O)c4cc([N+](=O)[O-])cc([N+](=O)[O-])c4)C3)c2c1,inactive,1.7%,inactive,inactive,–,–,15.8,–,–,–,11.1,–
COc1ccc2cccc(CCNC(=O)C3CN(C(=O)c4ccccc4)C3)c2c1,2.9%,6.6%,4.6%,inactive,–,–,3.8,–,–,–,11.9,–
COc1ccc2cccc(CCNC(=O)C3CN(C(=O)OCc4ccccc4)C3)c2c1,3.2%,6.6%,7.3%,inactive,–,–,12.1,–,–,–,1,–
CCC(=O)N1CC(C(=O)NCCc2cccc3ccc(OC)cc23)C1,inactive,inactive,7.5%,inactive,–,–,2.9,–,–,–,11.2,–
COc1ccc2cccc(CCNC(=O)C3CN(C(=O)c4ccc(C(F)(F)F)cc4)C3)c2c1,inactive,inactive,inactive,14.6%,–,–,7.9,–,–,–,24.6,–
COc1ccc2cccc(CCNC(=O)C3CN(S(=O)(=O)N(C)C)C3)c2c1,inactive,2.1%,inactive,inactive,–,–,7.4,–,–,–,4.6,–
COc1ccc2cccc(CCNC(C)=O)c2c1 [AGOMELATINE],inactive,2.7%,inactive,26.2%,–,–,–,–,8.4,85.3,–,–
COc1ccc2cccc(CCNC(=O)C3CN(S(=O)(=O)c4ccc(Cl)cc4)C3)c2c1,4.6%,4.5%,6.8%,25.3%,–,–,33.6,–,–,–,21.5,–
COc1ccc2cccc(CCNC(=O)C3CN(S(C)(=O)=O)C3)c2c1,0.9%,inactive,3.7%,1.4%,–,–,4.4,–,–,–,8.5,–
COc1ccc2cccc(CCNC(=O)C3CN(C(=O)c4ccccn4)C3)c2c1,0.7%,inactive,inactive,inactive,–,–,11.2,–,–,–,31.8,–
CNCCC(Oc1ccc(C(F)(F)F)cc1)c1ccccc1 (stereo unspecified) [FLUOXETINE],2.8%,inactive,inactive,19.7%,–,–,–,–,50.7,66.4,–,–
COc1ccc2cccc(CCNC(=O)C3CN(C(=O)c4ccc(C#N)cc4)C3)c2c1,inactive,inactive,inactive,25.8%,–,–,1,–,–,–,17.5,–
COc1cc(OC)cc(C(=O)N2CC(C(=O)NCCc3cccc4ccc(OC)cc34)C2)c1,inactive,2.1%,inactive,inactive,–,–,13.1,–,–,–,13.1,–
